Where a name gives a salt, the structure may show the parent alone. Marks after values point to notes of the source that are not given here.

Data on two compounds can be found in publication PMC10132129 (RSC Advances, 2023).

In test [1] the test system is streptozotocin-induced diabetic male rats. In words: Body weight and relative reproductive organ weight in diabetic rats. It counts as in vivo, albino rats. Conditions: 5 mg kg^−1 b.w. In a few lines:
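Male albino rats (190–200 g), fasted overnight, given STZ 55 mg kg−1 ip with 5% glucose to drink; FPG >250 mg dL−1 at 72 h defined diabetes. Body weight recorded weeks 0, 5, 9. Organs weighed post-mortem; relative weight = organ/body weight × 100.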

The test system is the same in test [2]. In words: Serum biochemical estimation in diabetic rats. The format is in vivo, albino rats. Particulars: for Fasting plasma glucose / Fasting plasma glucose % reduced / Serum insulin / Serum insulin % increased: 5 mg kg^−1 b.w. A digest of the protocol:
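STZ-diabetic male rats (55 mg kg−1 ip; FPG >250 mg dL−1) dosed orally 9 weeks in 0.5% Na-CMC; n = 6. Fasting retro-orbital blood taken under diethyl ether at weeks 0, 5, 9; serum spun 3500 rpm, 15 min. FPG by glucometer; ALT, AST, ALP, creatinine by commercial kits. Mean ± SD; one-way ANOVA with Tukey test.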

For test [3] the test system is unchanged. In words: Copulatory. Conditions: 5 mg kg^−1 b.w; day 63. The format is in vivo, albino rats. In a few lines: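 STZ-diabetic males dosed orally for 9 weeks; tested on day 63. Females were ovariectomized and primed sc with 3-benzoyloxy-17b-estrol 48 h before and progesterone 500 μg 4 h before testing. Males adapted 10 min under dim red light, then paired 1:1. Mount, intromission and ejaculation latencies/frequencies and post-ejaculatory interval recorded; n = 6.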

Test [4] has the same test system. In words: Mating test. It counts as in vivo, albino rats. Conditions: 5 mg kg^−1 b.w. A digest of the protocol:
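In week 8, each treated diabetic male was housed 5 days with two virgin females. Daily vaginal smears checked for sperm. Sperm-positive females were kept 10 days, then euthanised (diethyl ether overdose) to count fetuses and corpora lutea. Mating success = females mated / females paired; male fertility = fetuses / corpora lutea.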

For test [5] the test system is unchanged. In words: Epididymal sperm characteristics. Particulars: 5 mg kg^−1 b.w, 9 weeks. The format is in vivo, albino rats. In a few lines: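 After 9 weeks' oral dosing of STZ-diabetic rats, cauda epididymal semen was diluted with normal saline in a red-cell pipette (0.5 to 101 mark). Count in Neubauer chamber at ×40, expressed as million cells per mL. Viability by eosin–nigrosin mixed 1:1 for 5 min, ~200 cells scored; unstained cells counted as live. Smears air-dried for morphology; n = 6.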

Test [6] has the same test system. In words: Histopathological examination of testes. It counts as in vivo, albino rats. Particulars: 9 weeks. A digest of the protocol:
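Testes from 9-week-dosed diabetic rats fixed in 10% formalin, paraffin-embedded, cut at 5 μm and H&E-stained; examined at ×400. Tubule diameter and epithelial height measured on 20 near-circular seminiferous tubule cross-sections from three slides (lower, middle, upper testis). n = 6; mean ± SD.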

Test [7] concerns the target human PDE5A (Homo sapiens, UniProt O76074). In words: In vitro PDE5 inhibitory activity. Conditions: read-out: % Inhibition of PDE5. The format is biochemical.
Test [8] is described as follows: ABTS^+· radical scavenging assay. It counts as biochemical. Conditions: read-out: IC50 against ABTS^+· free radical. A digest of the protocol:
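Radical-scavenging assay: test compound at 25–100 μg mL−1 mixed with ABTS+· solution and incubated 37 °C, 6 min. Absorbance read at 750 nm against blank. Ascorbic acid was the standard. Triplicate runs; IC50 reported.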

The mark [9] stands for this setting: 9 weeks treatment, vs diabetic control.

Regarding `CCCc1nn(C)c2c(=O)[nH]c(-c3cc(S(=O)(=O)N4CCN(C)CC4)ccc3OCC)nc12` [Sildenafil citrate], in test [1] (9 weeks), the Body weight was determined as 179.50 ± 5.05 g and the “Body weight % changed” value is recorded as −10.32 ± 3.18%. The compound further gave a Body weight in test [1] (0 week) of 200.33 ± 6.68 g. Further, in test [1] (5 weeks), the Body weight came to 170.83 ± 6.79 g and the “Body weight % changed” value is −14.69 ± 3.27%. For the same compound, in test [2] (9 weeks), the Fasting plasma glucose was 190.67 ± 5.79 mg/dL, the “Fasting plasma glucose % reduced” value is reported as 45.28 ± 2.37%, the Serum insulin is reported as 6.82 ± 0.14 mIU L^−1 and the “Serum insulin % increased” value is 99.58 ± 9.18%. In addition, in test [2] (0 week), the Fasting plasma glucose is 348.67 ± 6.80^c mg dL^−1 and the Serum insulin is listed as 3.43 ± 021^c mIU L^−1. In test [2] (5 weeks), the Fasting plasma glucose was 219.17 ± 5.38 mg/dL, the “Fasting plasma glucose % reduced” value is given as 37.12 ± 2.15%, the Serum insulin is recorded as 6.00 ± 0.29 mIU L^−1 and the “Serum insulin % increased” value is on record as 75.37 ± 3.54%. Moreover, in test [2] (setting [9]), the “Creatinine (Cr) level” value is “remarkable reduction”, the “Total bilirubin (TBIL) level” value is reported as “remarkable reduction”, the “Total protein (TP) level” value is reported as “significant recovery” and the “Urea (U) level” value is recorded as “remarkable reduction”. For the same compound, in test [3], the Ejaculatory latency is on record as 948.83 ± 32.29^a sec, the Intromission frequency is recorded as 8.20 ± 0.55^by no, the Intromission latency is 805.33 ± 23.84^bx sec and the Mount frequency is reported as 578.50 ± 38.01^cy sec. Further, in test [3], the Mount latency was 539.67 ± 27.06^x sec and the Post ejaculatory interval came out at 1311.67 ± 95.19 s. In test [4], the Male fertility was 83.85 ± 3.98^z %, the Mating success came out at 83.34%, the “No. of corpora lutea/rat” value is 12.40 ± 0.52 and the No. of fetuses/rat is given as 10.40 ± 0.70^z. In test [4] (of 12 females paired), the “No. of females mated” value is 10 and the “No. of females pregnant” value is given as 10. Besides, in test [5], the “Detached head from sperm” value is 9.67 ± 2.73^z %, the Sperm abnormalities is reported as 9.83 ± 0.75^ay %, the Sperm count worked out at 56.69 ± 1.37 million cells per mL and the “Sperm count % reduced” value came out at 24.24 ± 3.66%. For the same compound, in test [5], the Sperm motility is 68.67 ± 3.14^by % and the Sperm viability was 68.17 ± 2.56^cz %. For the same compound, in test [6] (5 mg kg^−1 b.w), the “Height of seminiferous epithelium” value is recorded as 70.60 ± 3.10^z μm and the “Mean seminiferous tubule diameter” value is recorded as 217.00 ± 15.14^y μm. In addition, in test [6] (5 mg kg^−1 b.w, range 1–10), the “Mean Johnson's score” value is reported as 9.30 ± 0.48^z. Further, in test [6] (oral treatment), the “Testicular histology (H&E)” value was “marked development in the testicular structure”. In test [7], the inhibition at 2.5 µg/mL is 48.1 ± 1.48%, the inhibition at 5 µg/mL is 67.8 ± 1.21%, the inhibition at 7.5 µg/mL was 84.1 ± 0.86% and the inhibition at 10 µg/mL came out at 97.3 ± 1.64%.

As to `O=C1O[C@H]([C@@H](O)CO)C(O)=C1O` [ascorbic acid], the IC50 in test [8] turned out to be 169 ± 12.9 µM.

As usually defined, the inhibition is how much of the control response was suppressed. What is called IC50 is the concentration at which inhibition is half-maximal.
